Only a selection was taken, and hits are over-represented in it overall.
Fibroblast inh: antiproliferative effect on LL 47 fibroblasts – human, LL 47 cells, CellTiter-Glo luminescence, primary screen; LL 47 human lung fibroblast viability, ATP luminescence; hits give low values; viability, % at 10 µM; 1.1% of 85,000 active; AID 719, 2007;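 active means viability at or below 50% in the single dose screen; inactive means viability above 50%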;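 further: compound exposure lasted 72 h before the ATP readout; 100% = median luminescence of untreated cell-only wells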
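Times – overnight cell rest, 72 h compound treatment at 37 °C · Test system – human lung fibroblast line LL 47, low passage · Amount – 1,150 cells in each well · Controls – cell-only wells, no compound · Doses – 0.1% DMSO in all compound wells · Measured by – CellTiter-Glo luminescence · Buffer or medium – IMEM plus 15% FBS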
H69AR inhibit: proliferation blockers of H69AR lung cancer cells, primary screen, cell-based, human, 86K library. H69AR lung tumor viability, ATP luminescence, 72 h; hits give low values. viability, % at 10 µM. 6% of 85,000 active;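 active means viability at or below 40%; inactive means viability above 40%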;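 further: multidrug resistant small cell line overexpressing MRP-1 efflux transporter; 100% = mean luminescence of untreated control wells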
HUVEC prolif 384: inhibitors of HUVEC proliferation, primary screen, cell-based, 384-well | CellTiter-Glo luminescence, 72 h; hits give low values | viability, % at 10 µM (by protocol) | 1.1% of 86,000 active;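 active means viability at or below 30%; inactive means viability above 30%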;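 further: 100% = median luminescence of DMSO-only cell control wells on each plate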
HCT116 PTEN-null: growth suppression of PTEN-null HCT116, primary screen, cell-based, CellTiter-Glo; HCT116 PTEN-null viability, 60 h; hits give low values; viability, % at 10 µM; 1.2% of 140,000 active;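 active means viability at or below a set limit, 4 SD under the median of all tested compounds, cut at about 3.7% in these data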;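 further: PTEN knockout HCT116 line with beta catenin targeted HCT116 as companion control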
HCT116 bCat-KO: primary screen for growth suppressors in beta-catenin knockout HCT116 cells (colon tumor, human); HCT116 beta-catenin knockout viability, CellTiter-Glo, 60 h; hits give low values; viability, % at 10 µM; 1.5% of 140,000 active;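 active means viability at or under a set limit, the compound median less 4 SD, cut at about 6% in these data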;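 further: 0% = Hyamine 1622 control at 20 µM and 100% = untreated cell control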
Starred values were filed as active, the others as inactive; . = no result given.

SMILES	Fibroblast inh	H69AR inhibit	HUVEC prolif 384	HCT116 PTEN-null	HCT116 bCat-KO
COc1ccc(OC)c(NC(=O)c2c(NC(=O)CNCc3ccco3)sc3c2CCC3)c1	78.2	16.4*	80.2	79.3	90.2
COC(=O)c1ccc(N=c2sc(C(=O)OC)cc(=O)n2C)cc1	55.0	24.2*	57.8	.	.
O=C(OCCN(C1=NS(=O)(=O)c2ccccc21)c1ccc(Cl)cc1)c1ccco1	95.9	64.0	111.4	92.8	85.0
COc1cc(C(=O)Nc2ccc(N(C)C)cc2)cc(OC)c1OC	97.5	33.4*	81.4	67.7	78.0
Clc1cccc(-c2cc3nc4c(c(N5CCNCC5)n3n2)CCCC4)c1	1.9*	1.9*	1.1*	1.0*	1.5*
COc1ccc(-c2[nH]c3ccccc3c2SCCNC(=O)c2ccccc2)cc1	.	.	.	56.4	59.7
CCOC(=O)C(C)CC(C)C(=O)N1CCOCCOCCN(C(=O)C(C)CC(C)C(=O)OCC)CCOCC1 (stereo not drawn)	95.5	78.1	95.1	97.2	99.5
CCCn1cnc2c(c1=O)c1nc3ccccc3nc1n2CCC1=CCCCC1	97.0	72.6	75.0	96.3	94.5
COc1cc(NC(=O)COC(=O)CSc2cc(C)ccc2C)c(C)cc1[N+](=O)[O-]	.	.	.	93.9	100.7
Cc1cc(C)cc(C(=O)O/N=C(\N)c2ccc(Br)cc2)c1	81.8	33.7*	66.7	90.8	77.6
CC(C)C(=O)Nc1ccc(C(=O)NCc2cccnc2)cc1	100.3	36.5*	102.5	98.5	98.9
CC(C)COC(=O)c1ccc2c(c1O)C(=O)c1ccccc1C2=O	75.5	44.6	10.2*	26.4	37.6
CCCCC(=O)NC(c1cccc([N+](=O)[O-])c1)c1c(OC(C)=O)ccc2ccccc12 (stereo not drawn)	89.0	4.6*	79.6	55.9	61.4
C[N+](C)(C)c1ccc(/C=N/Nc2nc(Cl)c(C#N)c(Cl)c2Cl)cc1	.	.	.	68.7	54.5
Cc1ccc(CN(C(=O)c2cc(=O)c3cc(Cl)c(C)cc3o2)C2CCS(=O)(=O)C2)cc1 (stereo not drawn)	81.7	26.4*	77.8	65.7	67.8
O=C(c1ccco1)N1CCN(C(=O)N2c3ccccc3Sc3ccccc32)CC1	50.3	31.9*	38.3	13.8	14.4
CCOC(=O)Cc1csc(NC(=O)c2ccc3c(c2)OCO3)n1	104.5	87.6	103.9	99.2	93.1
O=C(CN1C(=O)NC2(CCCCC2)C1=O)NCc1cccs1	.	.	.	90.2	94.9
Cc1ccc(C)c(Cn2c(=O)n(CCCC(=O)NCc3ccco3)c(=O)c3ccccc32)c1	82.9	36.0*	85.7	31.2	38.1
O=C(COC(=O)c1cc(-c2cccs2)nn1-c1ccccc1)Nc1ccc(Cl)c([N+](=O)[O-])c1	.	.	.	87.5	92.1
O=C(NC1CCCCCC1)c1ccc(CN2CCOCC2)cc1	98.5	82.8	103.2	86.3	97.0
O=C(c1cnn2c(C(F)(F)F)cc(-c3ccccc3)nc12)N1CCCc2ccccc21	90.7	36.0*	86.8	98.0	93.8
COC(=O)C1(C(=O)OC)NOC2C(=O)N(c3ccccc3)C(=O)C21 (stereo not drawn)	.	.	.	99.2	110.9
CC(=O)NCCC(=O)Nc1sc2c(c1-c1nc3ccccc3[nH]1)CCCC2	99.6	36.1*	77.5	74.8	74.6
COc1ccc(CCn2c(SCC(=O)Nc3cc(C)on3)nc3ccccc3c2=O)cc1OC	102.9	32.6*	68.3	70.9	75.5
SMILES	Fibroblast inh	H69AR inhibit	HUVEC prolif 384	HCT116 PTEN-null	HCT116 bCat-KO
Cc1ccc(-c2nsc3c(N4CCN(C(=O)c5ccco5)CC4)ncnc23)cc1	99.5	80.9	94.5	.	.
Nc1cc(C(F)(F)F)cc2c1SCC(=O)N2	.	.	.	84.3	83.1
CC1CN(S(=O)(=O)c2cccc(C(=O)OCC(=O)c3cccs3)c2)CC(C)O1 (stereo not drawn)	98.0	108.0	102.9	101.2	97.6
CCCCS(=O)(=O)/C=C\C=C/S(=O)(=O)CCCC	2.5*	1.0*	49.2*	2.0*	1.7*
CCOCCn1c(=NC(=O)c2cc(Cl)sc2Cl)sc2cc(S(N)(=O)=O)ccc21	.	.	.	4.8	4.9*
CCc1nc(N2CCCCC2C)c2oc3ccccc3c2n1 (stereo not drawn)	67.6	22.3*	44.0	34.4	26.3
CNS(=O)(=O)c1cccc(C(=O)OCc2cc(Cl)cc3c2OCOC3)c1	88.7	95.2	74.9	94.0	89.4
O=C(Nc1ccc(Cl)cc1)Nc1nnc(-c2ccncc2)s1	.	.	.	2.1*	4.3*
COc1ccc(-c2cc(-c3cccs3)c(C#N)c(SCC(=O)NCc3ccccc3OC)n2)cc1	48.6*	11.4*	45.4	6.5	10.4
Cc1ccccc1CS(=O)(=O)c1cnc2ccccc2n1	75.9	16.2*	73.9	8.2	15.3
CCOc1ccc(-n2nc3c(Cl)nnc(C)c3c2C)cc1	.	.	.	96.0	109.8
CN(Cc1cn(-c2ccccc2)nc1-c1ccc(Cl)cc1)C(=O)CCC(=O)O	.	.	.	92.5	103.1
COc1cccc(NC(=O)COC(=O)c2cccnc2)c1	102.7	98.5	89.6	101.6	95.8
O=C(CSC1=NS(=O)(=O)c2ccccc21)Nc1ccccc1	52.6	18.9*	48.3	104.1	88.9
CN1Cc2cc(C(=O)c3cc(Cl)cc(CSc4ncccn4)c3O)cnc2NC1=O	51.4	24.9*	51.5	21.9	22.2
Cc1sc2c(=O)n3c(nc2c1C(=O)NC1CCCCC1)CCCCC3	94.5	38.7*	88.5	71.8	70.1
O=C(NCc1cccnc1)c1ccc(COc2ccccc2Br)o1	92.0	72.2	63.4	63.2	78.2
CCCCOc1ccc(C(=O)N2CC(C)OC(C)C2)cc1 (stereo not drawn)	107.0	102.1	94.3	93.9	95.4
O=C(Nc1cccnc1)c1ccc(COc2ccccc2Br)o1	59.0	44.4	24.4*	26.5	25.6
O=C(Nc1cccc(C(F)(F)F)c1)C12CC3CC(CC(C3)C1)C2	98.2	79.0	88.2	1.0*	0.9*
CCOC(=O)c1cc2c(ccn2-c2ccc(F)cc2)n1CC(=O)N1CCN(C(=O)c2ccco2)CC1	49.4*	21.7*	52.4	94.0	83.0
COC(=O)c1ccc(-c2ccco2)n1Cc1nc(-c2ccc(OC)c(OC)c2)oc1C	88.6	35.6*	80.5	48.0	43.2
COc1ccc(/C=N/NC(=O)CCSc2nc3ccccc3s2)cc1OC	.	.	.	81.5	87.6
O=C(COC(=O)C1(c2ccc(F)cc2)CCCC1)Nc1ncc(C(F)(F)F)cc1Cl	.	.	.	85.2	81.4
COC(=O)c1cc2occc2n1Cc1c(F)cccc1Cl	92.7	102.2	94.6	83.7	97.8
CCn1cc(CNC(=O)c2c(-c3c(Cl)cccc3Cl)noc2C)c(C)n1	.	.	.	94.0	100.8
O=c1cc(CNc2ccc(Br)cc2)nc2sccn12	.	.	.	82.8	86.5
O=C(COC(=O)Cc1ccsc1)Nc1ccc(Cl)c(S(=O)(=O)N2CCOCC2)c1	.	.	.	86.8	91.0
O=C(c1ccc(Cn2c(=O)[nH]c3ccccc3c2=O)cc1)N1CCN(c2ccc(Cl)cc2)CC1	110.9	36.5*	67.7	14.6	16.5

Compound activity as filed in PubChem BioAssay.
